From ChEMBL document CHEMBL4229380, “Arylureas derived from colchicine: Enhancement of colchicine oncogene downregulation activity” (Eur J Med Chem, 2018) come the findings set out here.

The test system of experiment [1] is HT-29. The experiment can be described thus: Induction of apoptosis in human HT-29 cells assessed as apoptotic cells at 2000 nM after 48 hrs by Annexin V-FITC staining-based flow cytometric analysis (reference value: 13 +/- 3%). Type of experiment: functional. (In flow cytometry, cells or beads pass a laser one at a time.)
The test system of another experiment is MCF7. The experiment can be described thus: Antiproliferative activity against human MCF7 cells after 2 days by MTT assay. Format: functional, cell-based. The settings on record: MCF7, 48 h. The method, boiled down:
(§1)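 Cells (5×10^3 per well) in DMEM with 10% FBS, glucose, glutamine and antibiotics were exposed to serial dilutions (stocks in DMSO) for 2 days at 37 °C, 5% CO2. MTT was added for 3 h, formazan was dissolved in DMSO and absorbance read at 490 nm. Viability was taken as % of untreated cells. IC50 was read graphically from three independent experiments.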
(In general: Tetrazolium dyes change colour on reduction, which living cells bring about.)

Experiment [2] concerns HT-29. Description: Induction of apoptosis in human HT-29 cells assessed as viable cells at 2000 nM after 48 hrs by Annexin V-FITC staining-based flow cytometric analysis (reference value: 82 +/- 1%). Type of experiment: functional. The settings on record: HT-29, 48 h, read-out: Activity.
The subject of experiment [3] is HT-29. Description: Effect on VEGF protein expression in human HT-29 cells assessed as secreted VEGF level in culture media at 0.5 nM after 48 hrs by ELISA. In general terms: ELISA stands for enzyme-linked immunosorbent assay.
The subject of a further experiment is HEK293. Description: Antiproliferative activity against human HEK293 cells after 2 days by MTT assay. Type of experiment: cell-based. The settings on record: HEK293, 48 h. The method, boiled down: as §1
The test system of experiment [4] is HT-29. Description: Antiproliferative activity against human HT-29 cells after 2 days by MTT assay. Type of experiment: functional, cell-based. The settings on record: HT-29, 48 h. The method, boiled down:
as §1

Experiment [5] has as its system HT-29. Description: Induction of apoptosis in human HT-29 cells assessed as necrotic cells at 2000 nM after 48 hrs by Annexin V-FITC staining-based flow cytometric analysis (reference value: 2 +/- 6%). Type of experiment: functional.
Experiment [6] has as its system HT-29. The experiment can be described thus: Effect on hTERT gene expression in human HT-29 cells assessed as hTERT level at 0.5 nM after 48 hrs by RT-qPCR analysis. Format: functional. The method, boiled down:
(§2)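 HT-29 cells at 70–80% confluence were seeded at 1.5×10^5 per well and left 24 h, then treated 48 h, with DMSO as control. Total RNA was extracted and VEGF-A, c-Myc and hTERT were quantified by TaqMan qPCR, normalized to β-actin and to living cell number. Results are % expression versus control, at least three measurements.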

Experiment [7] concerns HT-29. The experiment can be described thus: Effect on VEGFR2 protein expression in human HT-29 cells assessed as VEGFR2 level at 0.5 nM after 48 hrs by ELISA. Format: functional. The method, boiled down:
(§3)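 HT-29 cells (1.5×10^5 per well, 24 h pre-culture) were treated 48 h and washed in PBS. They were lysed in Tris pH 7.4 buffer with detergents, phosphatase inhibitors, PMSF and protease inhibitors. Lysates were adjusted to 200 µg/mL protein (Bradford) and total c-Myc or VEGFR-2 was measured by sandwich ELISA kit. Values are % of DMSO control, ≥3 measurements.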

Experiment [8] relates to HT-29. Description: Effect on VEGF gene expression in human HT-29 cells assessed as VEGF level at 0.5 nM after 48 hrs by RT-qPCR analysis. Format: functional. The method, boiled down: as §2
Another experiment deals with HeLa. The experiment can be described thus: Antiproliferative activity against human HeLa cells after 2 days by MTT assay. Type of experiment: functional, cell-based. The settings on record: 48 h. The method, boiled down:
as §1

For experiment [9], the system named is HT-29. Description: Effect on c-MYC gene expression in human HT-29 cells assessed as c-MYC level at 0.5 nM after 48 hrs by RT-qPCR analysis. Type of experiment: functional. The method, boiled down:
as §2

Experiment [10] has as its system HT-29. The experiment can be described thus: Effect on c-MYC protein expression in human HT-29 cells assessed as c-MYC level at 0.5 nM after 48 hrs by ELISA. Type of experiment: functional. The gist of the method:
as §3

The subject of experiment [11] is HT-29. The experiment can be described thus: Induction of apoptosis in human HT-29 cells assessed as viable cells at 25 nM after 48 hrs by Annexin V-FITC staining-based flow cytometric analysis (reference value: 82 +/- 1%). Format: functional. Conditions: HT-29, 48 h, read-out: Activity.
Experiment [12] concerns HT-29. The experiment can be described thus: Induction of apoptosis in human HT-29 cells assessed as necrotic cells at 25 nM after 48 hrs by Annexin V-FITC staining-based flow cytometric analysis (reference value: 2 +/- 6%). Format: functional.
Experiment [13] deals with HT-29. The experiment can be described thus: Induction of apoptosis in human HT-29 cells assessed as apoptotic cells at 25 nM after 48 hrs by Annexin V-FITC staining-based flow cytometric analysis (reference value: 13 +/- 3%). Type of experiment: functional.
Experiment [14] deals with HT-29. The experiment can be described thus: Induction of apoptosis in human HT-29 cells assessed as viable cells at 15 nM after 48 hrs by Annexin V-FITC staining-based flow cytometric analysis (reference value: 82 +/- 1%). Type of experiment: functional. Conditions: HT-29, 48 h, read-out: Activity.
In experiment [15] the test system is HT-29. The experiment can be described thus: Effect on c-MYC protein expression in human HT-29 cells assessed as c-MYC level at 15 nM after 48 hrs by ELISA. Format: functional. The method, boiled down:
as §3

For experiment [16], the system named is HT-29. Description: Effect on VEGF gene expression in human HT-29 cells assessed as VEGF level at 15 nM after 48 hrs by RT-qPCR analysis. Type of experiment: functional. The gist of the method: as §2
For experiment [17], the system named is HT-29. The experiment can be described thus: Induction of apoptosis in human HT-29 cells assessed as necrotic cells at 15 nM after 48 hrs by Annexin V-FITC staining-based flow cytometric analysis (reference value: 2 +/- 6%). Type of experiment: functional.
The subject of experiment [18] is HT-29. Description: Effect on hTERT gene expression in human HT-29 cells assessed as hTERT level at 15 nM after 48 hrs by RT-qPCR analysis. Type of experiment: functional. The gist of the method: as §2
Experiment [19] has as its system HT-29. Description: Effect on VEGF protein expression in human HT-29 cells assessed as secreted VEGF level in culture media at 15 nM after 48 hrs by ELISA.
In experiment [20] the test system is HT-29. Description: Effect on c-MYC gene expression in human HT-29 cells assessed as c-MYC level at 15 nM after 48 hrs by RT-qPCR analysis. Format: functional. The gist of the method: as §2
Experiment [21] deals with HT-29. Description: Induction of apoptosis in human HT-29 cells assessed as apoptotic cells at 15 nM after 48 hrs by Annexin V-FITC staining-based flow cytometric analysis (reference value: 13 +/- 3%). Type of experiment: functional.
Experiment [22] concerns HT-29. The experiment can be described thus: Effect on VEGFR2 protein expression in human HT-29 cells assessed as VEGFR2 level at 15 nM after 48 hrs by ELISA. Format: functional. The gist of the method:
as §3

For experiment [23], the system named is HT-29. Description: Induction of apoptosis in human HT-29 cells assessed as viable cells at 40 nM after 48 hrs by Annexin V-FITC staining-based flow cytometric analysis (reference value: 82 +/- 1%). Format: functional. Conditions: HT-29, 48 h, read-out: Activity.
The test system of experiment [24] is HT-29. Description: Effect on VEGF gene expression in human HT-29 cells assessed as VEGF level at 25 nM after 48 hrs by RT-qPCR analysis. Format: functional. The method, boiled down:
as §2

The test system of experiment [25] is HT-29. Description: Effect on c-MYC gene expression in human HT-29 cells assessed as c-MYC level at 25 nM after 48 hrs by RT-qPCR analysis. Format: functional. The method, boiled down:
as §2

The subject of experiment [26] is HT-29. Description: Effect on VEGF protein expression in human HT-29 cells assessed as secreted VEGF level in culture media at 25 nM after 48 hrs by ELISA.
Experiment [27] has as its system HT-29. Description: Effect on c-MYC protein expression in human HT-29 cells assessed as c-MYC level at 25 nM after 48 hrs by ELISA. Format: functional. The method, boiled down: as §3
In experiment [28] the test system is HT-29. Description: Induction of apoptosis in human HT-29 cells assessed as necrotic cells at 40 nM after 48 hrs by Annexin V-FITC staining-based flow cytometric analysis (reference value: 2 +/- 6%). Type of experiment: functional.
In experiment [29] the test system is HT-29. The experiment can be described thus: Effect on hTERT gene expression in human HT-29 cells assessed as hTERT level at 25 nM after 48 hrs by RT-qPCR analysis. Type of experiment: functional. The method, boiled down:
as §2

Experiment [30] has as its system HT-29. Description: Induction of apoptosis in human HT-29 cells assessed as apoptotic cells at 40 nM after 48 hrs by Annexin V-FITC staining-based flow cytometric analysis (reference value: 13 +/- 3%). Type of experiment: functional.
In experiment [31] the test system is HT-29. Description: Effect on VEGFR2 protein expression in human HT-29 cells assessed as VEGFR2 level at 25 nM after 48 hrs by ELISA. Format: functional. The gist of the method: as §3

As to `COc1cc2c(c(OC)c1OC)-c1ccc(OC)c(=O)cc1[C@@H](NC(=O)Nc1ccc(C)cc1Cl)CC2`, the Activity in the experiment on HT-29 [1] came to 33%; with HT-29 [3] it was 75%; in the experiment on HT-29 [5], 1%; with HT-29 [6], 80%; in the experiment with HT-29 [7], 45%; with HT-29 [8] it was 70%. In addition, the Activity in the experiment with HT-29 [9] was determined as 85%; in the experiment with HT-29 [10], 112%. Moreover, the IC50 came out at 0.9 nM in the experiment on MCF7, 3 nM in the experiment with HEK293, 0.71 nM in the experiment with HT-29 [4] and 3 nM in the experiment with HeLa. In the experiment with HT-29 [2], the viability at 2 µM came out at 66%.

For `COc1cc2c(c(OC)c1OC)-c1ccc(OC)c(=O)cc1[C@@H](NC(=O)Nc1ccccc1C)CC2`, the viability at 0.025 µM with HT-29 [11] came out at 64%. In addition, the half-maximal inhibitory concentration (IC50) with MCF7 was 119 nM; with HEK293, 44 nM; with HT-29 [4] it was 26 nM; with HeLa it was 32 nM. Besides, the Activity in the experiment on HT-29 [12] was 2%; in the experiment with HT-29 [13], 34%.

`COc1cc2c(c(OC)c1OC)-c1ccc(OC)c(=O)cc1[C@@H](NC(=O)Nc1ccc(F)cc1C)CC2`: in the experiment on HT-29 [14], the viability at 0.015 µM came out at 73%. For the same compound, the IC50 with MCF7 came to 10 nM; with HEK293, 65 nM; with HT-29 [4], 14 nM; with HeLa, 21 nM. The Activity in the experiment on HT-29 [15] is listed as 110%; in the experiment with HT-29 [16], 63%; with HT-29 [17] it was 1%; with HT-29 [18], 68%; in the experiment on HT-29 [19], 90%; in the experiment with HT-29 [20], 65%. The Activity in the experiment on HT-29 [21] amounted to 26%; with HT-29 [22] it was 62%.

Consider `COc1cc2c(c(OC)c1OC)-c1ccc(OC)c(=O)cc1[C@@H](NC(C)=O)CC2` [COLCHICINE], for which the viability at 0.04 µM with HT-29 [23] was 26%. Moreover, the Activity turned out to be 55% with HT-29 [24]; 37% with HT-29 [25]; 40% with HT-29 [26]; 63% in the experiment on HT-29 [27]; 1% in the experiment on HT-29 [28]; 87% in the experiment on HT-29 [29]. In addition, the Activity was found to be 73% with HT-29 [30] and 94% in the experiment with HT-29 [31]. Further, the IC50 came to 20 nM with MCF7, 13 nM in the experiment on HEK293, 13 nM with HT-29 [4] and 14 nM in the experiment with HeLa.

What is called IC50 is the midpoint of a concentration-inhibition curve.
